Active and inactive are the calls of the source. No cut-off for these calls is given here. Where a SMILES comes first, the peptide text is derived from it.
Tests used:
[1] = Effect on MBP83-99 peptide-induced SJL/J mouse spleen cells proliferation assessed as [3H]thymidine incorporation after 6 days; type: tissue-based; details: 144 h
How it was run: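 Spleen cells taken 28 days after immunization of female 6-8 week SJL/J mice with native MBP83-99 in CFA. 1 × 10^5 cells/well were cultured 1-6 days at 37 °C with recall peptide (10 µg/ml); cells alone served as background. 1 µCi [3H]thymidine was added per well, 6 h before harvest, one plate per day. Reported as mean cpm of triplicate wells, three mice per group.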

[2] = system: spleen; assay: Increase in MBP83-99 peptide-induced IL4 production in SJL/J mouse spleen cells assessed per 0.5 million cells after 24 hrs by ELISpot analysis; type: functional, cell-based
How it was run: (§1)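 Female SJL/J mice immunized with peptide in CFA or with peptide conjugated to reduced mannan (50 µg intradermal, days 0 and 14). Spleens taken at day 28. 5 × 10^5 cells/well were incubated 24 h at 37 °C with 10 µg/mL recall peptide on anti-IL-4-coated plates, then developed with biotin anti-IL-4, streptavidin-ALP and a colorimetric substrate. Triplicate wells. Reported as SFU/0.5 million cells minus cells-alone background.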

[3] = Induction of IL4 production in SJL/J mouse spleen cells assessed as spot forming unit per 0.5 million cells by ELISpot analysis; type: functional; how it was run: as §1

Compound | Activity [1] | Activity [2] | Activity [3]
CC[C@H](C)[C@H](NC(=O)[C@H](CC(N)=O)NC(=O)[C@H](CCCCN)NC(=O)[C@H](Cc1ccccc1)NC(=O)[C@H](Cc1ccccc1)NC(=O)[C@H](Cc1c[nH]cn1)NC(=O)[C@@H](NC(=O)[C@@H](NC(=O)[C@@H]1CCCN1C(=O)[C@H](CC(N)=O)NC(=O)[C@@H](N)CCC(=O)O)C(C)C)C(C)C)C(=O)N[C@H](C(=O)N[C@H](C(=O)N1CCC[C@H]1C(=O)N[C@@H](CCCNC(=N)N)C(=O)N[C@H](C(=O)N1CCC[C@H]1C(=O)O)[C@@H](C)O)[C@@H](C)O)C(C)C | Active | – | –
CC[C@H](C)[C@H](NC(=O)[C@H](CC(N)=O)NC(=O)[C@H](CCCCN)NC(=O)[C@H](Cc1ccccc1)NC(=O)[C@H](Cc1ccccc1)NC(=O)[C@H](Cc1cnc[nH]1)NC(=O)[C@@H](NC(=O)[C@@H](NC(=O)[C@@H]1CCCN1C(=O)[C@H](CC(N)=O)NC(=O)[C@@H](N)CCC(=O)O)C(C)C)C(C)C)C(=O)N[C@H](C(=O)N[C@H](C(=O)N1CCC[C@H]1C(=O)N[C@@H](CCCNC(=N)N)C(=O)N[C@H](C(=O)N1CCC[C@H]1C(=O)O)[C@@H](C)O)[C@@H](C)O)C(C)C | – | inactive | –
H-ENPVVHFFANIVTPRTP-OH | – | inactive | 600
CC[C@H](C)[C@@H]1NC(=O)[C@H](CC(N)=O)NC(=O)[C@H](C)NC(=O)[C@H](Cc2ccccc2)NC(=O)[C@H](Cc2ccccc2)NC(=O)[C@H](Cc2cnc[nH]2)NC(=O)[C@H](C(C)C)NC(=O)[C@H](C(C)C)NC(=O)[C@@H]2CCCN2C(=O)[C@H](CC(N)=O)NC(=O)[C@H](CCC(=O)O)NC(=O)[C@@H]2CCCN2C(=O)[C@H]([C@@H](C)O)NC(=O)[C@H](CCCNC(=N)N)NC(=O)[C@@H]2CCCN2C(=O)[C@H]([C@@H](C)O)NC(=O)[C@H](C(C)C)NC1=O (cyclo(ANIVTPRTPENPVVHFF)) | – | – | 70
